DAT uptake mod: modulates human dopamine transporter uptake under cocaine; Q01959; LLC-PK1 hDAT cells, [14C]-dopamine uptake with cocaine IC80; actives deviate in either direction; B-score at 10 µM; 110,000 compounds, 1.3% hits; AID 449768;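 active means Z score or B-score, a plate-position-corrected score, falls beyond the plate's 99.7% confidence bounds, in either direction; inactive means both scores lie inside the 99.7% bounds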;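 further: scored against the spread of the other compound wells on the same plate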
Target sequence (Q01959 whole entry, looked up): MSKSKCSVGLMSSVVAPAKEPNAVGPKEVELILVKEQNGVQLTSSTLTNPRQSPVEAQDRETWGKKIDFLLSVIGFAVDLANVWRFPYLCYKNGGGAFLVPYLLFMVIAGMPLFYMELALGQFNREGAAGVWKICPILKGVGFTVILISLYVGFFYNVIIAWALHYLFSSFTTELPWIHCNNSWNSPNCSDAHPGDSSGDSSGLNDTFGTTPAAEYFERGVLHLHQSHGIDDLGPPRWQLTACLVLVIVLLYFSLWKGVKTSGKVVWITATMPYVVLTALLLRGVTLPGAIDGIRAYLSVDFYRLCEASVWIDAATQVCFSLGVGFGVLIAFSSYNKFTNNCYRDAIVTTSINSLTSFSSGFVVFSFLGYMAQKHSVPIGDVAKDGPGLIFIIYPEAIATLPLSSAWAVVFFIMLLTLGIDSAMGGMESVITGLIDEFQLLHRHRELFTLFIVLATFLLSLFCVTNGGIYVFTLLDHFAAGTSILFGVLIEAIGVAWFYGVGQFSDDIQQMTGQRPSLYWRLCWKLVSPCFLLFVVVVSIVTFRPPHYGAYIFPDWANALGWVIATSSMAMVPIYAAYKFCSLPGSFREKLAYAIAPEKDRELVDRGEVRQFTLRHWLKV
MMP13 inh: inhibitors of human MMP13. AID 570. 65,000 compounds, 0.07% hits. inhibition, % at 4 µM. P45452. MMP-13 fTHP FRET cleavage, Mca fluorescence;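 active means inhibition above the mean of compound-free control plate wells plus 3 SD, cut at about 14% in these data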;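 further: 0% = DMSO wells and 100% = wells with reference MMP-13 inhibitor after basal subtraction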
AP ELISA ortho: alternative pathway complement inhibition, orthogonal assay. Human serum alternative complement pathway, LPS-coated ELISA, C3 deposition; tested in compound mixtures. inhibition, % at 5 µM. 62,000 compounds, 0.08% hits. AID 1235;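 active means inhibition above 30% in each of the two pooled mixtures holding the compound, so the lower value exceeds 30%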;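 further: 0% = serum in Mg-EGTA without compound and 100% = EDTA serum blank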
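Assay system: human serum alternative complement pathway, C3 deposition on LPS-coated wells; Dosing: 5 µM per compound in ten-compound mixtures; Detection: Anti-C3 ELISA, OD 450 nm; Buffer or medium: Mg2+-EGTA GVB++ buffer containing human serum at 1:15 dilution; Timing: 1 h at 37 °C; Replication: two different pools per compound.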
D1 mod: allosterically modulates the human D1 dopamine receptor | B-score at 10 µM | HEK293 D1, CRE-luciferase, dopamine EC30 potentiation; actives deviate in either direction | 58,000 compounds, 5.9% hits | P21728;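 active means luminescence count or its row- and column-corrected plate score outside the 99.7% band of the plate's sample wells, on either side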
Candida biofilm: kills Candida albicans biofilms. 85,000 compounds, 0.14% hits. inhibition, % at 6 µM. C. albicans biofilm + clotrimazole, Alamar Blue;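 active means inhibition above 20%; inactive means inhibition below 20%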;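 further: preformed 24 hr biofilms exposed to compound for 48 hr; 0% = biofilm without compound and 100% = blank killed by clotrimazole plus chlorhexidine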
D1 mod confirm: confirmation of human D1 dopamine receptor allosteric modulators; shares compounds with D1 mod; HEK293 D1 CRE-luciferase, dopamine EC30 potentiation; hits give high values; luminescence at 10 µM; 2,200 compounds, 88% hits;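 active means luminescence in either of two replicates above the same-plate mean plus 3 SD of the low-dose dopamine control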
D1 ag no DA: secondary test of D1 modulators: activity without dopamine | shares compounds with D1 mod | HEK293 D1 CRE-luciferase, luminescence, no dopamine; hits give high values | luminescence at 10 µM | 1,900 compounds, 0.8% hits | AID 646; in the data active means luminescence above about 3900
Isoprot counter: counter-screen for D1 modulators: isoproterenol response in HEK293 cells. shares compounds with D1 mod. AID 647. luminescence at 10 µM. HEK293 D1 CRE-luciferase, isoproterenol EC30 counter-screen; hits give high values. 2,200 compounds, 63% hits;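 active means luminescence in either replicate above plate mean of wells with a partly effective reference agonist dose plus 3 SD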;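 further: isoproterenol raises cAMP through native beta-adrenoceptor Gs so signal bypasses D1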
* hit, by the source's call. Shown is part of a subset that was picked to be rich in hits.

What do the screens show for `COc1ccc2c(C(F)(F)F)cc(=O)oc2c1C`?
DAT uptake mod: -0.00582; MMP13 inh: -12.2; AP ELISA ortho: 17.4; D1 mod: 4.78*; Candida biofilm: 2.5; D1 mod confirm: 6684*; D1 ag no DA: 1588; Isoprot counter: 3676

What do the screens show for `Cc1csc(NC(CO)c2nc3ccccc3n2CCOCCO)n1` (stereo unspecified)?
DAT uptake mod: 0.00484

What do the screens show for `CNC(=O)c1[nH]cnc1C(=O)Nc1cccc(OC)c1`?
DAT uptake mod: -0.42; MMP13 inh: 0.7; AP ELISA ortho: -1.1; D1 mod: 4.49*; Candida biofilm: -1.7; D1 mod confirm: 10128*; D1 ag no DA: 1656; Isoprot counter: 3188*

Results for O=C(CC1Nc2ccccc2NC1=O)NC1CCCCC1 (stereo unspecified) ?
MMP13 inh: -16.8; AP ELISA ortho: 6.5; D1 mod: -0.0311; Candida biofilm: 8.3

Results for COc1ccc(C2=C(C=Nc3c(C)n(C)n(-c4ccccc4)c3=O)C(c3ccccc3C)c3ccccc3O2)cc1OC (stereo unspecified) ?
DAT uptake mod: -0.13

What do the screens show for `CC(C)(C)N1OC2CC1c1nc3ccccc3n1C2` (stereo unspecified)?
DAT uptake mod: -0.204

How did COC(=O)c1ccc(CS(=O)(=O)c2ccccc2C)o1 do in these assays?
DAT uptake mod: -0.273; MMP13 inh: 0.2; AP ELISA ortho: 6.9; D1 mod: 4.6*; Candida biofilm: 8.4; D1 mod confirm: 6940; D1 ag no DA: 1632; Isoprot counter: 2348

What do the screens show for `CCOC(=O)Nc1ccc2c(c1)Sc1ccccc1N2C(=O)CCN1CCOCC1`?
DAT uptake mod: 0.881; MMP13 inh: -3.9; AP ELISA ortho: 10.7; D1 mod: 4.83*; Candida biofilm: 12.1; D1 mod confirm: 8528*; Isoprot counter: 3084*

Results for CCn1c(=O)c2ccccc2n2c(SCC(=O)NCc3cccs3)nnc12 ?
DAT uptake mod: 0.302; MMP13 inh: 3.1; AP ELISA ortho: -24.1; D1 mod: 4.69*; Candida biofilm: 5.1; D1 mod confirm: 7672; D1 ag no DA: 1452; Isoprot counter: 2552

Results for CC1(C)Cc2nc3oc4c(NCc5ccccc5)ncnc4c3cc2CO1 ?
MMP13 inh: -200.8; AP ELISA ortho: 15.1; D1 mod: 0.204; Candida biofilm: 9.3

What do the screens show for `COC(=O)C1=C(C)NC(=O)NC1c1cn(-c2ccccc2)nc1-c1cccs1` (stereo unspecified)?
DAT uptake mod: 1.21; MMP13 inh: -0.2; AP ELISA ortho: 1.9; D1 mod: 1.79; Candida biofilm: 1.5

How did CC(C)Cc1cc(-c2ccco2)c(C#N)c(N)n1 do in these assays?
MMP13 inh: -77.3; AP ELISA ortho: -6.3; D1 mod: 27.5*; Candida biofilm: 5.1; D1 mod confirm: 29116*; D1 ag no DA: 1732; Isoprot counter: 4780*

Results for CCCCn1c2nc3ccccc3nc2c2c(=O)n(C(C)CC)cnc21 (stereo unspecified) ?
DAT uptake mod: 0.757; MMP13 inh: -20.1; AP ELISA ortho: 16.1; D1 mod: 10.5*; Candida biofilm: 0.1; D1 mod confirm: 11776*; D1 ag no DA: 1928; Isoprot counter: 2772

How did Cc1ccc(CNC(=O)C2CC3Cn4c(nc5cc(Cl)c(Cl)cc54)C3N2C)o1 (stereo unspecified) do in these assays?
DAT uptake mod: 0.289

What do the screens show for `CC1CCCC(C)N1CC(O)COCC1COc2ccccc2O1` (stereo unspecified)?
DAT uptake mod: 0.319

What do the screens show for `Clc1ccccc1Cn1nnc2c(N3CCCC3)ncnc21`?
DAT uptake mod: 0.638; MMP13 inh: -3.8; D1 mod: 3.76*; Candida biofilm: 3.4; D1 mod confirm: 13096*; D1 ag no DA: 1612; Isoprot counter: 2972
